Read-outs that look alike come from different tables or passages of the source.
Experiments:
HDAC class IIa enzymes = assay: SAHA-mediated dose-dependent inhibition of [18F]FAHA accumulation in the brain; assay type: in vivo, rhesus macaques; settings: pretreatment with increasing doses of SAHA; blood plasma
[1] = cited from earlier work
[2] = Radioactivity and radiolabeled metabolites in blood plasma; assay type: in vivo, rhesus macaques
Procedure, shortened: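 Macaques received atropine and ketamine i.m., then isoflurane 1–3% in oxygen. Tracer was given i.v. via saphenous vein, and venous blood (0.5 mL) was drawn at 0, 1, 2, 3, 5, 10 and 30 min. Whole blood and plasma were gamma counted. Heparinized plasma was extracted with 3 volumes acetonitrile and run on radio-HPLC. Parent and metabolite fractions came from peak areas, expressed as %ID/mL.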

[3] = Dynamic PET/CT/MRI of the brain with compartmental pharmacokinetic modeling; assay type: in vivo, rhesus macaques; settings: for k1 (influx rate constant) / k2 (efflux rate constant) / k3 rate constant: baseline
Procedure, shortened: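 Four rhesus macaques (2 male, 2 female): atropine 0.04 mg/kg i.m., ketamine 10–15 mg/kg i.m., isoflurane 1–3% in oxygen; i.v. tracer via saphenous vein. Baseline dynamic PET with the 18F-labelled HDAC substrate and, separately, its 18F-labelled cleavage product. Carotid-derived plasma input was corrected by plasma-to-blood ratio and radio-HPLC metabolite fractions. Rate constants came from two-input, three-tissue-compartment fitting of regional brain time-activity curves.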

[4] = up to 3 hours post radiotracer administration; ref Nishii et al., 2011; cited from earlier work
class IIa HDACs = assay type: biochemical; settings: non-radiolabeled FAHA; 10 ng enzyme, 30 min at 30°C
[5] = at 30 min after the radiotracer administration; ref Nishii R, 2007; cited from earlier work
[6] = ref Hendricks, et al 2011, Zeglis

For `O=C(CCCCCCC(=O)Nc1ccccc1)NO` [SAHA, vorinostat], the “effect on circulation half-time and AUC of [18F]FAHA” value (HDAC class IIa enzymes) was “dose-dependent log-linear increase”.
For `Nc1ccccc1NC(=O)c1ccc(CN[11C](=O)OCc2cccnc2)cc1` [[^11C]MS-275], the “accumulation in the brain (PET)” value ([1]; ref Hooker, et al 2010) is listed as “did not accumulate in the brain” and the “blood-brain barrier (BBB) permeability” value ([1]; ref Hooker, et al 2010) is listed as “poor”.
With `O=C(O)C[18F]` [[^18F]FACE, [^18F]fluoroacetate] the “[18F]fluoride in blood plasma” value ([2]; 30 min post [18F]FACE administration) was < 2 % of total radioactivity, the “Partition of [18F]FACE-derived radioactivity in blood between RBCs and plasma” value ([2]; rhesus monkey, in vivo) was 70.2±8.4% and the brain-to-muscle concentration ratio ([3]; 30 min post injection) was 0.78±0.28. The “whole brain-to-blood concentration ratio” value ([3]; 30 min post injection) was 0.55±0.18, the “k1 (influx rate constant)” value ([3]; Amygdala) was 0.020 ± 0.035 and the “k2 (efflux rate constant)” value ([3]; Amygdala) was 0.088 ± 0.063. The k3 rate constant ([3]; Amygdala) was 0.047 ± 0.040, the “k1 (influx rate constant)” value ([3]; Cerebellum) was 0.055 ± 0.054 and the “k2 (efflux rate constant)” value ([3]; Cerebellum) was 0.202 ± 0.125. The k3 rate constant ([3]; Cerebellum) was 0.044 ± 0.066, the “k1 (influx rate constant)” value ([3]; Hippocampus) was 0.021 ± 0.034 and the “k2 (efflux rate constant)” value ([3]; Hippocampus) was 0.118 ± 0.031. The k3 rate constant ([3]; Hippocampus) was 0.054 ± 0.039, the “k1 (influx rate constant)” value ([3]; Inferior colliculus) was 0.019 ± 0.045 and the “k2 (efflux rate constant)” value ([3]; Inferior colliculus) was 0.034 ± 0.024. The k3 rate constant ([3]; Inferior colliculus) was 0.022 ± 0.021, the “k1 (influx rate constant)” value ([3]; Nucleus accumbens) was 0.056 ± 0.052 and the “k2 (efflux rate constant)” value ([3]; Nucleus accumbens) was 0.179 ± 0.146. For the same compound, the k3 rate constant ([3]; Nucleus accumbens) was 0.025 ± 0.034, the “k1 (influx rate constant)” value ([3]; Peri-aqueductal gray) was 0.021 ± 0.044 and the “k2 (efflux rate constant)” value ([3]; Peri-aqueductal gray) was 0.050 ± 0.034. The k3 rate constant ([3]; Peri-aqueductal gray) was 0.026 ± 0.023, the “k1 (influx rate constant)” value ([3]; Putamen) was 0.024 ± 0.033 and the “k2 (efflux rate constant)” value ([3]; Putamen) was 0.059 ± 0.063. For the same compound, the k3 rate constant ([3]; Putamen) was 0.026 ± 0.031, the “k1 (influx rate constant)” value ([3]; Temporal cortex) was 0.016 ± 0.046 and the “k2 (efflux rate constant)” value ([3]; Temporal cortex) was 0.037 ± 0.014. The k3 rate constant ([3]; Temporal cortex) was 0.033 ± 0.018, the “k1 (influx rate constant)” value ([3]; Thalamus) was 0.020 ± 0.482 and the “k2 (efflux rate constant)” value ([3]; Thalamus) was 0.048 ± 0.067. For the same compound, the k3 rate constant ([3]; Thalamus) was 0.022 ± 0.022, the “k1 (influx rate constant)” value ([3]; White matter) was 0.015 ± 0.019 and the “k2 (efflux rate constant)” value ([3]; White matter) was 0.089 ± 0.103. The k3 rate constant ([3]; White matter) was 0.029 ± 0.022, the “k1 (influx rate constant)” value ([3]; Whole brain) was 0.045 ± 0.034 and the “k2 (efflux rate constant)” value ([3]; Whole brain) was 0.170 ± 0.145. The k3 rate constant ([3]; Whole brain) was 0.033 ± 0.065, the “efflux rate constant k2FACE relative to that of [18F]FAHA” value ([3]; fold less than [18F]FAHA) was 4 to 10 fold and the “[18F]fluorocitrate anabolite in blood” value [4] was “not detectable”.
For `O=C(C[18F])NCCCCCC(=O)Nc1ccccc1` [[^18F]FAHA, 6-([^18F]fluoroacetamido)-1-hexanoicanilide], the “Kcat values for class IIa HDACs compared with other classes of HDACs” value (class IIa HDACs) is given as “two orders of magnitude higher”, the “accumulation of [18F]FAHA in the brain” value [5] is given as “significant accumulation” and the “fraction of [18F]FAHA catabolized to [18F]FACE in blood plasma” value ([2]; by 30 min post injection) is given as “almost all”. For the same compound, the “k1 (influx rate constant)” value ([3]; Amygdala) was 0.512 ± 0.1283, the “k2 (efflux rate constant)” value ([3]; Amygdala) was 0.493 ± 0.118 and the k3 rate constant ([3]; Amygdala) was 0.259 ± 0.093. For the same compound, the “k1 (influx rate constant)” value ([3]; Cerebellum) was 0.645 ± 0.2594, the “k2 (efflux rate constant)” value ([3]; Cerebellum) was 1.001 ± 0.475 and the k3 rate constant ([3]; Cerebellum) was 0.380 ± 0.279. The “k1 (influx rate constant)” value ([3]; Hippocampus) was 0.595 ± 0.071, the “k2 (efflux rate constant)” value ([3]; Hippocampus) was 0.883 ± 0.738 and the k3 rate constant ([3]; Hippocampus) was 0.279 ± 0.213. The “k1 (influx rate constant)” value ([3]; Inferior colliculus) was 0.706 ± 0.2366, the “k2 (efflux rate constant)” value ([3]; Inferior colliculus) was 0.644 ± 0.312 and the k3 rate constant ([3]; Inferior colliculus) was 0.267 ± 0.108. The “k1 (influx rate constant)” value ([3]; Nucleus accumbens) was 0.626 ± 0.5812, the “k2 (efflux rate constant)” value ([3]; Nucleus accumbens) was 1.181 ± 1.6532 and the k3 rate constant ([3]; Nucleus accumbens) was 0.401 ± 0.296. For the same compound, the “k1 (influx rate constant)” value ([3]; Peri-aqueductal gray) was 0.619 ± 0.2961, the “k2 (efflux rate constant)” value ([3]; Peri-aqueductal gray) was 0.554 ± 0.256 and the k3 rate constant ([3]; Peri-aqueductal gray) was 0.236 ± 0.088. For the same compound, the “k1 (influx rate constant)” value ([3]; Putamen) was 0.708 ± 0.3726, the “k2 (efflux rate constant)” value ([3]; Putamen) was 0.731 ± 0.617 and the k3 rate constant ([3]; Putamen) was 0.328 ± 0.079. The “k1 (influx rate constant)” value ([3]; Temporal cortex) was 0.438 ± 0.2453, the “k2 (efflux rate constant)” value ([3]; Temporal cortex) was 0.558 ± 0.2452 and the k3 rate constant ([3]; Temporal cortex) was 0.158 ± 0.056. For the same compound, the “k1 (influx rate constant)” value ([3]; Thalamus) was 0.765 ± 0.4308, the “k2 (efflux rate constant)” value ([3]; Thalamus) was 0.604 ± 0.365 and the k3 rate constant ([3]; Thalamus) was 0.192 ± 0.032. The “k1 (influx rate constant)” value ([3]; White matter) was 0.463 ± 0.2052, the “k2 (efflux rate constant)” value ([3]; White matter) was 0.810 ± 0.269 and the k3 rate constant ([3]; White matter) was 0.187 ± 0.135. For the same compound, the “k1 (influx rate constant)” value ([3]; Whole brain) was 0.424 ± 0.2637, the “k2 (efflux rate constant)” value ([3]; Whole brain) was 0.611 ± 0.5713 and the k3 rate constant ([3]; Whole brain) was 0.192 ± 0.222. The “whole brain Ki of [18F]FAHA relative to Ki of [18F]FACE” value ([3]; whole brain) was “about 50 fold”.
For `O=C(CCCCCCC(=O)Nc1ccc([18F])cc1)NO` [[^18F]SAHA, [^18F]suberoylanilide hydroxamic acid], the “accumulation in the brain (PET)” value [1, 6] is given as “did not accumulate in the brain” and the “washout from the brain” value [1, 6] is given as “excessive washout”.

Reference: publication PMC3540799 (NeuroImage, 2012)
